Measured values of several laboratories.
Compare with care: the assays were run in different laboratories.

| Compound | assay | system | setting | solubility |
| --- | --- | --- | --- | --- |
| OCc1ccc(-c2nn(Cc3ccccc3)c3ccncc23)o1 | – | aqueous buffer | 6 h, pH 7.4 | > 45 µg/mL |
| Cc1c(Cl)cccc1-c1ccc2c(c1)N(Cc1noc(C3CCC3)n1)C(=O)CO2 | – | PBS | 8 h, pH 7.4 | 100 µM |
| CNS(=O)(=O)c1ccc(Nc2ncc3cc(Cl)c(=O)n(C4CCCC4)c3n2)c(C)c1 | – | FaSSIF | 2 h | 15 µM |
| OCc1ccc(-c2nn(Cc3ccncc3)c3ccccc23)o1 | – | aqueous buffer | 6 h, pH 7.4 | > 45 µg/mL |
| CC(C)N(c1ccc(C#N)cc1)c1ccc(NC(=O)CN(C)c2ccccc2N2CCCC2=O)cn1 | – | PBS | pH 7.4 | 40 µM |
| CNS(=O)(=O)c1ccc(Nc2ncc(C(F)(F)F)c([C@H]3CC[C@@](C)(O)CC3)n2)c(C)c1 | – | PBS | 2 h, pH 7.4 | 11 µM |
| COc1ccccc1Cn1nc(-c2ccc(CO)o2)c2ccccc21 | – | aqueous buffer | 6 h, pH 7.4 | 1 µg/mL |
| O=C(O)c1cc(-c2ccc(-n3ccnn3)cc2)c2ccc(-c3ccc(C(F)(F)F)cc3)cc2c1 | – | aqueous buffer | pH 4 | 0.19 µg/mL |
| O=C(Nc1ccc(OC(F)(F)F)cc1)N[C@H]1CC[C@H](Oc2ccc(C(=O)O)cc2)CC1 | – | simulated gastric fluid | 1 h, pH 1, 37 °C, acidic | 0.0008 µg/mL |
| Cn1cc(-c2ccc3c(Cl)cn(CC(=O)Nc4ccccc4Cl)c3c2)cn1 | – | PBS | pH 7.4 | < 2.7 µM |
| Clc1ccc(Nc2ncnc3ccc(-c4cccc(N5CCOCC5)c4)cc23)cc1 | – | aqueous buffer | pH 7.4, 25 °C | < 0.4 µM |
| CCN(CC)CCOc1ccc2c(=O)c3c([nH]c2c1)CCCC3 | absorbance | aqueous buffer | 90 min, pH 7.4 | > 500 µM |
| Cc1ccc(Nc2ncnc3ccc(-c4cccc(N5CCOCC5)c4)cc23)cc1 | – | aqueous buffer | pH 7.4, 25 °C | 0.9 µM |
| Cc1ccc(Nc2cnnc3ccc(-c4ccc(N5CCN(C)CC5)cc4)cc23)cn1 | – | aqueous buffer | pH 7.4, 25 °C | 60 µM |
| c1cc(-c2ccc3ncnc(Nc4ncco4)c3c2)cc(N2CC3(COC3)C2)c1 | – | aqueous buffer | pH 7.4, 25 °C | 3 µM |
| CCOc1ccc(Nc2c3c(nc4ccccc24)CCC3)cc1 | – | simulated gastric fluid | 30 min, pH 2, acidic | > 100 µg/mL |
| O=c1c2ccc(OCc3ccc(C(F)(F)F)cc3)cc2[nH]c2cc(Cl)cc(F)c12 | absorbance | aqueous buffer | 90 min, pH 7.4 | < 3.12 µM |
| OCc1ccc(-c2nn(Cc3ccccn3)c3ccccc23)o1 | – | aqueous buffer | 6 h, pH 7.4 | > 45 µg/mL |
| CCOC(=O)C1=C(CN2CCOCC2)NC(c2nccs2)=NC1c1ccc(F)cc1Br (stereo not drawn) | HPLC | aqueous buffer | pH 7.4 | < 1 µg/mL |
| c1cc(-c2ccc3ncnc(Nc4ncco4)c3c2)cc(N2CC3CCC(C2)O3)c1 | – | aqueous buffer | pH 7.4, 25 °C | 0.4 µM |
| CCCCN(CCCC)CCCOc1ccc2c(=O)c3c([nH]c2c1)CCCC3 | absorbance | aqueous buffer | 90 min, pH 7.4 | > 500 µM |
| CCOC(=O)C1=C(CN2CCC[C@@H]2C(=O)Nc2ccc(B(O)O)cc2)NC(c2nccs2)=N[C@H]1c1ccc(F)cc1Br | HPLC | aqueous buffer | pH 2 | 257 µg/mL |
| CNS(=O)(=O)c1ccc(Nc2ncc(C(F)(F)F)c(N3CCC[C@](C)(O)C3)n2)c(C)c1 | – | PBS | 2 h, pH 7.4 | 37 µM |

| Compound | assay | system | setting | solubility |
| --- | --- | --- | --- | --- |
| CC1(CNc2nc(-c3cccs3)nc(Cl)c2-c2c(F)cc(N)cc2F)COC1 | mass spectrometry | PBS | pH 7.4 | 46 µM |
| CC(=O)N[C@@H](CS)C(=O)O | – | aqueous buffer | pH 7.5 | 164000 µg/mL |
| O=C(O)Cc1ccccc1Nc1c(Cl)cccc1Cl | – | FaSSIF | – | 324 µM |
| NCc1ccc(-c2nn(Cc3ccccn3)c3cccnc23)o1 | – | aqueous buffer | 6 h, pH 7.4 | > 30 µg/mL |
| CC(C)(C)OC(=O)N1CCC(Oc2ccc3c(=O)c4c(Cl)cc(F)cc4[nH]c3c2)CC1 | absorbance | aqueous buffer | 90 min, pH 7.4 | < 3.12 µM |
| OCc1ccc(-c2nn(Cc3ccccc3)c3cccnc23)o1 | – | aqueous buffer | 6 h, pH 7.4 | > 45 µg/mL |
| CN1CCN(c2cccc(-c3ccc4ncnc(Nc5ccc([N+](=O)[O-])c(C(F)(F)F)c5)c4c3)c2)CC1 | – | aqueous buffer | pH 7.4, 25 °C | 2 µM |
| O=C(O)c1cc(-c2ccc(-n3ccnn3)cc2)cc(-n2cc(-c3ccc(C(F)(F)F)cc3)nn2)c1 | – | aqueous buffer | pH 7.4 | 7.6 µg/mL |
| Cc1ccc(Oc2ccc(NC(=O)COc3ccccc3N3CCCC3=O)cc2)cc1 | – | PBS | pH 7.4 | 4.2 µM |
| C[C@@H]1CN(c2cccc(-c3ccc4ncnc(Nc5ncco5)c4c3)c2)C[C@H](C)O1 | – | aqueous buffer | pH 7.4, 25 °C | 11 µM |
| CN(CC(=O)Nc1ccc(N(C)c2ccc(Cl)c(F)c2)cc1)c1ccccc1N1CCCC1=O | – | PBS | pH 7.4 | < 2.5 µM |
| Cc1ncc(-c2cc3cc(-c4c(C)ccc(O)c4C)cnc3[nH]2)cn1 | – | aqueous buffer | 24 h, pH 7.4 | < 1.56 µM |
| OCc1ccc(-c2nn(Cc3ccccc3)c3ncccc23)o1 | – | aqueous buffer | 6 h, pH 7.4 | > 45 µg/mL |
| CNS(=O)(=O)c1ccc(Nc2ncc(C(F)(F)F)c(N3CCC(C)(O)CC3)n2)c(C)c1 | – | FaSSIF | 2 h | 26 µM |
| O=C(CCCCCCC(=O)Nc1ccccc1)NO | – | water | – | 720 µg/mL |
| CN(c1ncco1)c1ncnc2ccc(-c3cccc(N4CCOCC4)c3)cc12 | – | aqueous buffer | pH 7.4, 25 °C | 802 µM |
| O=c1c2c(F)cc(Cl)cc2[nH]c2cccc(Oc3ccc(OC(F)(F)F)cc3)c12 | absorbance | aqueous buffer | 90 min, pH 7.4 | 32.3 µM |
| Nc1nc2c(ncn2COCCO)c(=O)[nH]1 | shake flask | water | 24 h | 1770 µg/mL |
| CC(C)N(c1ccc(Cl)c(F)c1)c1ccc(NC(=O)CN(C)c2ccccc2N2CCCC2=O)cn1 | – | PBS | pH 7.4 | 9.6 µM |
| N[C@@H]1COc2ccc(-c3cccc(COc4ccccc4C(Nc4ccc5oc(=O)[nH]c5c4)C(=O)O)c3)cc21 (mixture of isomers) | – | aqueous buffer | pH 6.8 | 200 µM |
| Cc1ccc(N(C)c2ccc(NC(=O)CN(C)c3ccccc3N3CCCC3=O)cn2)cc1 | – | PBS | pH 7.4 | 44 µM |
| Cc1ccccc1CN1C(=O)C2=C(CCN(Cc3ccccc3)C2)N2CCN=C12 | shake flask | aqueous buffer | pH 5 | 6020 µg/mL |
